Experimental findings from ChEMBL document CHEMBL1909596, “Synthesis and evaluation of chromenyl barbiturates and thiobarbiturates as potential antitubercular agents” (Bioorg Med Chem Lett, 2011) are described below.

Structures are written as SMILES. ≈ marks a conversion by molar mass, not a printed value.

One may read the IC50 as the concentration that gives 50% inhibition. Broadly, the IC90 is the concentration needed for an effect of 90%. Usually CC50 stands for the concentration that lowers cell viability or growth by half.

The first data set deals with Mycobacterium tuberculosis. Nature of the data set: Antimycobacterial activity against Mycobacterium tuberculosis H37Rv ATCC 27294 by microplate alamar blue assay. Type of data set: functional, organism-based.
Conditions: not given
In outline:
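Strain grown in BACTEC 12B medium, broth microdilution with Alamar Blue read-out (TAACF protocol). Primary screen at 6.25 µg/mL; compounds reaching ≥90% growth inhibition retested in 10 twofold dilutions, typically from 100. MIC taken as the lowest concentration giving 90% fluorescence reduction relative to controls. Fluorescent compounds tested in BACTEC 460 radiometric system instead. Rifampin control.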
In general terms: The colour change of resazurin is a common sign of viable cells or microbes.
Regarding `Cc1c(C(=O)c2ccc(Cl)cc2)oc2cc3occ(C=C4C(=O)NC(=O)NC4=O)c(=O)c3cc12`, half-maximal inhibition (IC50) required 65.1 mg/L (≈ 136 µM) and the IC90 turned out to be 93 mg/L (≈ 195 µM).
The like results for `Cc1ccc(C(=O)c2oc3cc4occ(C=C5C(=O)NC(=O)NC5=O)c(=O)c4cc3c2C)cc1` were, in that order, 55.2 mg/L (≈ 121 µM) and 84.7 mg/L (≈ 186 µM).
Turning to `Cc1c(C(=O)c2ccccc2)oc2cc3occ(C=C4C(=O)NC(=S)NC4=O)c(=O)c3cc12`, the IC50 is over 100 mg/L and the concentration for an effect of 90% (IC90) was over 100 mg/L.
Take `NC(=O)c1cnccn1` [PYRAZINAMIDE]: the IC90 was over 20 mg/L.
`COc1ccc(C(=O)c2oc3cc4occ(C=C5C(=O)NC(=O)NC5=O)c(=O)c4cc3c2C)cc1` had an IC50 of over 100 mg/L and an IC90 of over 100 mg/L.
`Cc1cc(=O)oc2cc3occ(C=C4C(=O)NC(=S)NC4=O)c(=O)c3cc12` gave an IC50 of over 100 mg/L and an IC90 of over 100 mg/L.
In turn, `COc1ccc(C(=O)c2oc3cc4occ(C=C5C(=O)NC(=S)NC5=O)c(=O)c4cc3c2C)cc1` displayed an IC50 of over 100 mg/L and an IC90 of over 100 mg/L.
`Cc1c(C(=O)c2ccc(-c3ccccc3)cc2)oc2cc3occ(C=C4C(=O)NC(=O)NC4=O)c(=O)c3cc12` yielded an IC50 of over 100 mg/L and an IC90 of over 100 mg/L.
Take `Cc1cc(=O)oc2cc3occ(C=C4C(=O)NC(=O)NC4=O)c(=O)c3cc12`: the IC50 was over 100 mg/L and the IC90 is over 100 mg/L.
With `Cc1cc(=O)oc2c(C)c3occ(C=C4C(=O)NC(=O)NC4=O)c(=O)c3cc12`, 4.71 mg/L (≈ 12.4 µM) corresponded to half-maximal inhibition (IC50) and the IC90 came out at 5.9 mg/L (≈ 15.5 µM).
The like results for `Cc1c(C(=O)c2ccc(Br)cc2)oc2cc3occ(C=C4C(=O)NC(=O)NC4=O)c(=O)c3cc12` were, in that order, 38.5 mg/L (≈ 73.9 µM) and 55.4 mg/L (≈ 106 µM).
The like results for `Cc1c(C(=O)c2ccc(Cl)cc2)oc2cc3occ(C=C4C(=O)NC(=S)NC4=O)c(=O)c3cc12` were, in that order, 42 mg/L (≈ 85.3 µM) and 63.8 mg/L (≈ 129 µM).

Tested on in another data set: not listed separately
Nature of the data set: Cytotoxicity against african green monkey Vero cells after 72 hrs by celltiter-glo luminescent cell viability assay. Type of data set: cell-based. To be noted: chlorocebus sabaeus. In outline:
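VERO cells exposed to compounds for 72 h. Viability read from ATP content by luminescence. CC50 derived by curve fitting of dose–response curves.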
Molecule `Cc1cc(=O)oc2c(C)c3occ(C=C4C(=O)NC(=O)NC4=O)c(=O)c3cc12` came in with a CC50 at 72 h of 14.3 mg/L (≈ 37.5 µM).

Tested on in a further data set: not listed separately
The data set can be described thus: Selectivity index, ratio of CC50 african green monkey Vero cells to IC90 for Mycobacterium tuberculosis H37Rv ATCC 27294. The format is toxicity, cell-based.
Conditions: not given
In outline: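 SI calculated as VERO CC50 (72 h luminescent ATP viability assay, curve-fitted) divided by the MABA MIC (90% fluorescence reduction endpoint) for H37Rv.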
Turning to `Cc1cc(=O)oc2c(C)c3occ(C=C4C(=O)NC(=O)NC4=O)c(=O)c3cc12`, the selectivity ratio was found to be 2.41.
